Residues, ends and D or L forms follow the SMILES beside them.
How the values were obtained:
Dipeptidyl peptidase 4 [1] = molecular target: T1, Dipeptidyl peptidase 4 (Homo sapiens, UniProt P27487); assay: Inhibition of DPP-4 (unknown origin) assessed as inhibition of endomorphin-2 degradation after 30 min
In short: (§1)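 Purified commercial DPP IV (0.002 mg protein/ml) incubated with endomorphin and inhibitor, each from 1 mM solutions in 50 mM Tris–HCl pH 7.4, at 37°C for 0, 7.5, 15, 22.5 and 30 min. Stopped on ice with 1 M HCl, centrifuged. Rate constant k from linear regression of ln(A/A0) of peptide peak area versus time; t1/2 = ln2/k. Three independent experiments in duplicate.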

Dipeptidyl peptidase 4 [2] = molecular target: T1, Dipeptidyl peptidase 4; assay: Inhibition of DPP-4 (unknown origin) assessed as half-life of endomorphin-1 after 30 min by RP-HPLC analysis (reference value: […] +/- 0.52 min)
Target sequence in this assay (P27487 whole entry, looked up): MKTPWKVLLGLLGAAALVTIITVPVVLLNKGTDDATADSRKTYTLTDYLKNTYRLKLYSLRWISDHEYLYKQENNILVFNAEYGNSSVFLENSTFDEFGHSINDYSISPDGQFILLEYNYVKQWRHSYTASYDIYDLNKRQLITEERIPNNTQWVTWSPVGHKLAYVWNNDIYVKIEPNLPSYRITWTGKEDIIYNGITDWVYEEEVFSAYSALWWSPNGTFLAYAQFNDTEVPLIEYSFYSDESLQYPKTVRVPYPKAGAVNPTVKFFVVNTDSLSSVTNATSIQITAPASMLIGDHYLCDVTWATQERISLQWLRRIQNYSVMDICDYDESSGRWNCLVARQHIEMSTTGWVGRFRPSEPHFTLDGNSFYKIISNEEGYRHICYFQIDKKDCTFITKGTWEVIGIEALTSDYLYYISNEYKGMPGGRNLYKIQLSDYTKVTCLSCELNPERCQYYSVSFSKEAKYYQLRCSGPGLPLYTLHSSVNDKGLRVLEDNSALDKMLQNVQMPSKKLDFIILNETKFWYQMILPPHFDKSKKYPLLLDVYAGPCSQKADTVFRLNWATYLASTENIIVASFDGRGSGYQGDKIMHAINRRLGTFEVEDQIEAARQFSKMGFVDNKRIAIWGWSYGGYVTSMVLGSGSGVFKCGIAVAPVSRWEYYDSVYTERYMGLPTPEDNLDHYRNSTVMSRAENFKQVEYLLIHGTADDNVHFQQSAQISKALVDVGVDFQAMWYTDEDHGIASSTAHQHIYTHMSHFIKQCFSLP

Dipeptidyl peptidase 4 [3] = molecular target: T1, Dipeptidyl peptidase 4; assay: Inhibition of DPP-4 (unknown origin) assessed as half-life of endomorphin-2 after 30 min by RP-HPLC analysis (reference value: […] +/- 0.64 min)
Target sequence in this assay (P27487 whole entry, looked up): as above

Dipeptidyl peptidase 4 [4] = molecular target: T1, Dipeptidyl peptidase 4; assay: Inhibition of DPP-4 (unknown origin) assessed as inhibition of endomorphin-1 degradation after 30 min; in short: as §1
Aminopeptidase N [5] = molecular target: T2, Aminopeptidase N (Homo sapiens, UniProt P15144)
Aminopeptidase N [6] = molecular target: T2, Aminopeptidase N; remark: listed apart in the source
Aminopeptidase N [7] = molecular target: T2, Aminopeptidase N; assay: Inhibition of APM (unknown origin) assessed as inhibition of endomorphin-2 degradation after 30 min
Aminopeptidase N [8] = molecular target: T2, Aminopeptidase N; assay: Inhibition of APM (unknown origin) assessed as inhibition of endomorphin-1 degradation after 30 min

T2 sequence (P15144 whole entry): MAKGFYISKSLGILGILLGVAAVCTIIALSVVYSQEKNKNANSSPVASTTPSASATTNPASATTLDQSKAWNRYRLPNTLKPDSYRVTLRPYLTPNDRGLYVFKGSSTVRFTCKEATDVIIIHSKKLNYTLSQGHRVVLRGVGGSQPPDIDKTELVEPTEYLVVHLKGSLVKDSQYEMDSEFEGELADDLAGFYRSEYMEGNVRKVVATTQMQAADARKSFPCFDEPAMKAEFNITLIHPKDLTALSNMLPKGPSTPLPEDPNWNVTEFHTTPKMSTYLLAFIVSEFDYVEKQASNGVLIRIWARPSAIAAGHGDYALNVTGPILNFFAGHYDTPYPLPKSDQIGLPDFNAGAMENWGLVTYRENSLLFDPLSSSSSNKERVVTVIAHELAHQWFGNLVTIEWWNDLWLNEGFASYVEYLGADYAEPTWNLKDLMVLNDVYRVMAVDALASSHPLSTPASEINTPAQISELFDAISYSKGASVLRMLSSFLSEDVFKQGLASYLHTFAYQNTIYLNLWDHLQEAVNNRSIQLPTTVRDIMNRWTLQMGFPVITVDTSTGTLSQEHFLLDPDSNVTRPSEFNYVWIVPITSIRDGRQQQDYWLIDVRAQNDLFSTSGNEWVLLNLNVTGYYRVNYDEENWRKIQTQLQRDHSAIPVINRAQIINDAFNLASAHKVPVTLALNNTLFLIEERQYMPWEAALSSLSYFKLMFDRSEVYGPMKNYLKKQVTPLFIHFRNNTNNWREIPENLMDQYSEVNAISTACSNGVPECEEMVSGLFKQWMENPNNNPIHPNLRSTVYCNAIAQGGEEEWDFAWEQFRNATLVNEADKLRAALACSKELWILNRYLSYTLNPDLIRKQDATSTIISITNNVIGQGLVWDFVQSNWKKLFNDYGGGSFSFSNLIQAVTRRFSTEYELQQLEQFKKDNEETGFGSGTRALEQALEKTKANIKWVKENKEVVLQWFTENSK

C[C@H](NC(=O)[C@@H]1CCCN1C(=O)[C@@H](N)Cc1ccc(O)cc1)C(N)=O (H-Tyr-Pro-Ala-NH2)
Ki (Dipeptidyl peptidase 4 [1]): 170 µM
inhibition (Dipeptidyl peptidase 4 [1]): 44.8%
T1/2 (Dipeptidyl peptidase 4 [2]): 22.9 min
T1/2 (Dipeptidyl peptidase 4 [3]): 19.8 min
Ki (Dipeptidyl peptidase 4 [4]): 420 µM
inhibition (Dipeptidyl peptidase 4 [4]): 26.7%

CC[C@H](C)[C@H](N)C(=O)N1CCC[C@H]1C(=O)N[C@H](C(=O)O)[C@@H](C)CC
T1/2 (Dipeptidyl peptidase 4 [2]): 530 min
T1/2 (Dipeptidyl peptidase 4 [3]): 383 min

CCCCC[C@H](CC(=O)NO)C(=O)N[C@H](C(=O)N1CCC[C@H]1CO)C(C)C [ACTINONIN]
T1/2 (Aminopeptidase N [5]): 46.3 min
T1/2 (Aminopeptidase N [6]): 36.8 min
Ki (Aminopeptidase N [7]): 300 µM
Ki (Aminopeptidase N [8]): 390 µM

C[C@H](NC(=O)[C@@H]1CCCN1C(=O)[C@@H](N)Cc1ccc(O)cc1)C(=O)O (H-Tyr-Pro-Ala-OH)
T1/2 (Dipeptidyl peptidase 4 [2]): 27.5 min
T1/2 (Dipeptidyl peptidase 4 [3]): 27.4 min

From ChEMBL document CHEMBL3046736, “Kinetic studies of novel inhibitors of endomorphin degrading enzymes” (Med Chem Res, 2012)
